# “And” between values parts separate entries of the source, which are not always exact repeats. Identical values can stand only once. Like-named read-outs stand apart in the source and are kept apart here. Marks after values point to notes of the source that are not given here.
# Columns and labels:
# [1] = Pharmacokinetic analysis in mouse plasma and brain after i.p. injection; assay type: in vivo
# F1.Scn1a^+/− mice [2] = experiment: Hyperthermia-induced seizures; assay type: in vivo, mouse
# Outline: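 Male and female F1.Scn1a+/− mice at P14–16 received i.p. dosing (10 mL/kg; vehicle ethanol:Tween 80:saline 1:1:18). A rectal probe was inserted 15 min before the post-dose time point (30 or 60 min, set by PK), followed by 5-min acclimation. Core temperature was raised 0.5°C every 2 min until first clonic convulsion with loss of posture, or to 42.5°C with a 3-min hold. n = 17–22 per group; logrank Mantel-Cox.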
# [3] = assay type: in vivo, mouse; conditions: for concentration at 60 min: both, F1.Scn1a+/−, mouse, in vivo, Plasma Concentration; for concentration at 60 min / Plasma Concentration: F1.Scn1a^+/− mice; for Plasma Concentration: 30 min
# [4] = assay type: in vivo, mouse; conditions: 350 mg/kg chow, subchronic oral
# F1.Scn1a^+/− mice [5] = experiment: Spontaneous seizures and survival; assay type: in vivo, mouse; conditions: 350 mg ABX-1431/kg chow
# Outline: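 Male and female F1.Scn1a+/− mice had one hyperthermia-induced seizure at P18, then were randomised to untreated or 350 mg/kg medicated chow made from irradiated powdered diet. Continuous 60-h video recording was used to count and score spontaneous GTCS. Treatment continued to P30 for survival. Fisher's exact test covered seizure-free and hindlimb-extension proportions, Mann-Whitney covered frequency, and logrank covered survival.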
# [6] = tested on: 2-arachidonoylglycerol (2-AG); experiment: Hippocampal 2-AG concentrations after ABX-1431 treatment; assay type: in vivo, mouse; conditions: F1.Scn1a^+/− mice
# anandamide (AEA) = experiment: Hippocampal anandamide concentrations after ABX-1431 treatment; assay type: in vivo, mouse; conditions: acute i.p. treatment; F1.Scn1a^+/− mice
# Outline: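 Acute i.p. dosing of F1.Scn1a+/− mice in ethanol:Tween 80:saline (1:1:18), 10 mL/kg. Whole brains were taken 60 min post-dose after hyperthermia testing, by cervical dislocation without anaesthesia, and snap frozen. Hippocampi were Dounce-homogenised and spun at 20,000g for 30 min at 4°C. Supernatant underwent dichloromethane:methanol (2:1)/0.88% KCl liquid-liquid extraction on ice, avoiding plastics. Analysis was by UHPLC-triple quadrupole LC-MS/MS against external calibration curves. 2-AG: Brown-Forsythe ANOVA, Dunnett's T3. Anandamide: Kruskal-Wallis.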
# CB1 receptor [7] = experiment: Hippocampal CB1 receptor expression by immunoblotting after subchronic treatment; assay type: in vivo, mouse; conditions: subchronic 350 mg ABX-1431/kg chow; F1.Scn1a^+/− mice; p = 0.0077
# Outline: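 Hippocampi from F1.Scn1a+/− mice, untreated or fed 350 mg/kg chow, were Dounce-homogenised in buffered 0.32 M sucrose. Membranes were isolated by sequential 2,000g and 20,000g spins at 4°C and protein quantified by Bradford. Membrane protein (20 μg) was run on 10% SDS-PAGE and transferred to PVDF. Rabbit anti-CB1 was detected with fluorescent secondaries (1:20,000). Densitometry was normalised to β-tubulin; Student's t-test.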
# F1.Scn1a^+/− mice [8] = conditions: 2017, cited from earlier work
# neuropathic pain model = conditions: combined with the MAGL inhibitor JZL184; ref Slivicki et al., 2018; cited from earlier work
# Aqueous solubility = assay type: physicochemical
# [9] = Oral bioavailability after subchronic oral administration; assay type: in vivo, mouse; conditions: sufficient plasma concentrations not achieved
# CB1 receptor [10] = conditions: ref Laprairie et al., 2017; cited from earlier work
# [11] = tested on: Genetic Absence Epilepsy Rats from Strasbourg (GAERS); conditions: ref Roebuck et al., 2021, cited from earlier work
# wildtype mice = conditions: 10 mg/kg; ref Laprairie et al., 2019; cited from earlier work
# CB1 receptor [12] = conditions: repeated exposure to low doses, ref Ghosh et al., 2013, Kinsey et al.; cited from earlier work
# [13] = brain, wildtype mice, 5 mg/kg i.p.
# [14] = brain, wildtype mice, 5 mg/kg i.p., converted from ng/mg brain assuming density of 1 g/mL
# [15] = plasma, wildtype mice, 5 mg/kg i.p.
smiles,measurement,setting,value
O=C(OC(C(F)(F)F)C(F)(F)F)N1CCN(Cc2ccc(C(F)(F)F)cc2N2CCCC2)CC1 [ABX-1431],AUC,"[1]; mouse, in vivo, ip, 5 mg/kg",483 ng·h/mL
same,Cmax,"[1]; mouse, in vivo, ip, 5 mg/kg",317 ± 40 ng/mL
same,brain half-life (in words),"[1]; mouse, in vivo, ip, 5 mg/kg",prolonged
same,half-life,"[1]; mouse, in vivo, ip, 5 mg/kg",47 min
same,Cmax,"[1]; mouse, in vivo, ip, 5 mg/kg, Cmax",468 ± 40 ng/mL
same,temperature threshold for thermally-induced seizures (GTCS),"F1.Scn1a^+/− mice [2]; 10 mg/kg i.p., vehicle 40.6 ± 0.1°C, p = 0.0008",41.3 ± 0.2 °C
same,concentration at 60 min,[3]; 3 mg/kg i.p.,198 ± 31 ng/mL
same,concentration at 60 min,[3]; 10 mg/kg i.p.,373 ± 53 ng/mL
same,concentration at 60 min,[3]; 30 mg/kg i.p.,883 ± 114 ng/mL
same,Plasma Concentration,[4],170 to 394 ng/mL
same,survival compared with untreated controls,"F1.Scn1a^+/− mice [5]; P18 to P30, p = 0.6803",not different
same,effect on spontaneous seizure (GTCS) frequency,"F1.Scn1a^+/− mice [5]; 60-h recording, vs untreated, p = 0.0064",significantly increase
same,proportion of seizures that progressed to full hindlimb extension,"F1.Scn1a^+/− mice [5]; 93/272 seizures, untreated 45/83 (54%), p = 0.0011",34%
same,effect on proportion of mice that exhibited seizures,"F1.Scn1a^+/− mice [5]; vs untreated, p = 0.6562",did not affect
same,hippocampal 2-AG concentrations relative to vehicle-treated mice,[6]; acute 10 mg/kg i.p.,8 fold
same,hippocampal 2-AG concentrations increase,[6]; acute 30 mg/kg i.p.,13 fold
same,hippocampal 2-AG concentrations increase,[6]; subchronic oral (350 mg/kg chow),15 fold
same,effect on hippocampal anandamide concentrations,anandamide (AEA),not affected
same,effect on hippocampal CB1 receptor expression,CB1 receptor [7],significantly lowered
"C=C(C)[C@@H]1CCC(C)=C[C@H]1c1c(O)cc(CCCCC)cc1O [CBD, cannabidiol]",effective dose in this model,"F1.Scn1a^+/− mice [8]; ref Anderson et al., 2020, 2019a, Kaplan et al.",100 mg/kg
O=[N+]([O-])CC(c1ccccc1)c1c(-c2ccccc2)[nH]c2ccccc12 (stereo not shown) [GAT211],antinociceptive effect,neuropathic pain model,synergistic
O=[N+]([O-])C[C@@H](c1ccccc1)c1c(-c2ccccc2)[nH]c2ccccc12 [GAT229],t1/2,[1]; [13],53 min
same,tmax,[1]; [13],30 ng/mL
same,AUC,[1]; [14],85 ^* μg min/mL
same,Cmax,[1]; [14],888 ± 90 ng/mL
same,AUC,[1]; [15],1230 ng·h/mL
same,Cmax,[1]; [15],858 ± 167 ng/mL
same,t1/2,[1]; [15],45 min
same,tmax,[1]; [15],30 ng/mL
same,brain-plasma,"[1]; wildtype mice, 5 mg/kg i.p.",110%
same,brain-plasma ratio,"[1]; wildtype mice, 5 mg/kg i.p.",1.1
same,temperature threshold for thermally-induced seizures (GTCS),"F1.Scn1a^+/− mice [2]; 30 mg/kg i.p., vehicle 41.1 ± 0.1°C, p = 0.0152",41.7 ± 0.2 °C
same,temperature threshold for thermally-induced seizures (GTCS),"F1.Scn1a^+/− mice [2]; 100 mg/kg i.p., vehicle 41.1 ± 0.1°C, p = 0.0059",41.8 ± 0.1 °C
same,Plasma Concentration,[3]; 10 mg/kg i.p.,900 ± 100 ng/mL
same,Plasma Concentration,[3]; 30 mg/kg i.p. (suspension),2600 ± 500 ng/mL
same,Plasma Concentration,[3]; 100 mg/kg i.p. (suspension),3200 ± 200 ng/mL
same,Plasma concentrations in experimental animals,[3]; 30 and 100 mg/kg doses,7.6–9.3 μM and 2.6–3.2 μg/mL
same,Plasma Concentration of GAT229,[3]; co-treatment GAT229 + ABX-1431 (30 mg/kg + 10 mg/kg),2300 ± 300 ng/mL
same,aqueous solubility,Aqueous solubility,poor
same,oral bioavailability,[9],poor
same,EC50,CB1 receptor [10],~0.295 µM
same,association with sedation or catalepsy,[11]; GAERs model,not associated
same,effect against absence seizures,[11],anticonvulsant effects
same,effect on locomotor activity,wildtype mice,reduced
O=C(Oc1ccc([N+](=O)[O-])cc1)N1CCC(C(O)(c2ccc3c(c2)OCO3)c2ccc3c(c2)OCO3)CC1 [JZL184],CB1 receptor downregulation and desensitization,CB1 receptor [12],does not occur
CN1C(=O)CC(=O)N(c2ccccc2)c2cc(Cl)ccc21 [clobazam],effective dose in this model,"F1.Scn1a^+/− mice [8]; ref Anderson et al., 2019a, Hawkins et al.",1 mg/kg

# From PMC9514665 (Neuropharmacology, 2021)
